# In ChEMBL document CHEMBL5214977, “Discovery and Optimization of Quinoline Analogues as Novel Potent Antivirals against Enterovirus D68” (J Med Chem, 2022):
# Activity calls are given as the source filed them. The rule behind the calls is not given here.
# How the values were obtained:
# enterovirus D68 [1] = assay: Antiviral activity against Enterovirus D68 infected in human RD cells assessed as reduction in thermal inactivation of virus at 55 degreeC at 12.5 uM incubated for 72 hrs by TCID50 assay; type: functional, organism-based
# How it was run: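 Compound at 12.5 μM or DMSO was incubated with EV-D68 (2 × 10^6 PFU/ml) at 33 °C for 30 min. The mixture was heated for 2 min at temperatures between 37 and 59 °C, then cooled to 4 °C. Residual titre was measured by TCID50 on RD cells: 10-fold virus dilutions, CPE scored after 72 h, Reed–Muench calculation.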
# enterovirus D68 [2] = assay: Antiviral activity against Enterovirus D68 infected in human RD cells assessed as inhibition of VP1 expression level incubated for 1.5 hrs by Western blot analysis; type: functional, organism-based; conditions: dose 0.1-10 µM, DDE = dose-dependent effect
# How it was run: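 RD cells (8.0 × 10^4 per well) were grown for 24 h, then infected with EV-D68 at MOI 0.01 for 1.5 h with gradient-diluted compound or DMSO. Lysates were made at 12 hpi in RIPA buffer and run on 10% SDS-PAGE. Blots were probed with anti-EV-D68 VP1 and anti-tubulin antibodies, with HRP secondary and ECL detection.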
# enterovirus D68 [3] = assay: Antiviral activity against Enterovirus D68 infected in human RD cells assessed as inhibition of VP1 expression level incubated for 12 hrs by Hoechst 33342 staining based immunofluorescence assay; type: functional, organism-based; conditions: dose 0.1-10 µM, DDE = dose-dependent effect
# How it was run: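 RD cells were infected with EV-D68 at MOI 1 together with compound for 12 h. Cells were fixed in 4% formaldehyde for 30 min and permeabilized in 0.1% Triton X-100 for 30 min, then blocked with 5% bovine serum. Staining used rabbit anti-VP1 with an Alexa-546 secondary and 1 μM Hoechst33342 nuclear stain, imaged by fluorescence microscopy.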
# enterovirus D68 [4] = assay: Antiviral activity against Enterovirus D68 infected in human RD cells assessed as inhibition of viral replication at 1 uM incubated for 1.5 hrs by crystal violet staining based plaque formation assay; type: functional, organism-based
# How it was run: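 Overnight RD monolayers received serially diluted virus stock plus compound for 1.5 h. Supernatant was removed and cells were overlaid with 2× DMEM containing 2% low-melting agarose. At 72 hpi cells were fixed with 4% paraformaldehyde for 4 h at room temperature and stained with 1% crystal violet to count plaques.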
# enterovirus D68 [5] = assay: Antiviral activity against Enterovirus D68 infected in human RD cells assessed as inhibition of viral replication at 2 uM treated for 14 hrs by qRT-PCR analysis; type: functional, organism-based
# How it was run: (§1)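 RD cells grown for 24 h were infected at 0 h with EV-D68 (MOI 0.01), and virus was washed off at 1 hpi. Compound at 2 μM or DMSO was added over set windows (0–1 h, after 1 hpi, or 0–14 h). Supernatants were collected at 14 hpi. Viral RNA copies were measured by qRT-PCR against a copy-number standard curve. Values are mean ± SD.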
# enterovirus D68 [6] = assay: Antiviral activity against Enterovirus D68 infected in human RD cells assessed as inhibition of viral replication at 2 uM treated for 1 hr by qRT-PCR analysis; type: functional, organism-based; how it was run: as §1
# enterovirus D68 [7] = assay: Antiviral activity against Enterovirus-D68 STL-2014-12 infected in human RD cells assessed as reduction in virus induced cytopathic effect by measuring ATP level incubated for 72 hrs by cell titer-glo luminescent cell viability assay; type: functional, organism-based
# How it was run: (§2)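 RD cells seeded at 1.5 × 10^4/well and grown 24 h, then given 100 TCID50 virus plus compound in 3-fold dilutions (0.01–200 μM). DMSO control. Incubated 37 °C for 72 h; ATP read by CellTiter-Glo luminescence and normalized to uninfected and infected controls. EC50 is the concentration giving 50% CPE reduction. Strains: STL-2014-12, US/KY/14-18953, US/MO/14-18947, Fermon.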
# [8] = Selectivity index, ratio of CC50 for human RD cells to EC50 for Enterovirus-D68 STL-2014-12 infected in human RD cells to; type: toxicity, cell-based; conditions: for selectivity ratio: RD cells, read-out: Ratio CC50/EC50
# How it was run: (§3)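 EC50 came from a CPE reduction assay. RD cells (1.5 × 10^4 per well, grown 24 h) were infected with 100 TCID50 of the named strain and given 3-fold dilutions from 0.01 to 200 μM. After 72 h at 37 °C, ATP was read by CellTiter-Glo and normalized to infected and uninfected controls. CC50 came from uninfected cells under the same dilutions, 72 h and ATP readout. SI = CC50/EC50.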
# [9] = Selectivity index, ratio of CC50 for human RD cells to EC50 for Enterovirus-D68 US/MO/14-18947 infected in human RD cells; type: toxicity, cell-based; conditions: read-out: Ratio CC50/EC50; how it was run: as §3
# [10] = Selectivity index, ratio of CC50 for human RD cells to EC50 for Enterovirus-D68 US/KY/14-18953 infected in human RD cells; type: toxicity, cell-based; conditions: read-out: Ratio CC50/EC50; how it was run: as §3
# [11] = Selectivity index, ratio of CC50 for human RD cells to EC50 for Enterovirus-D68 fermon infected in human RD cells; type: toxicity, cell-based; conditions: read-out: Ratio CC50/EC50; how it was run: as §3
# enterovirus D68 [12] = assay: Antiviral activity against Enterovirus-D68 US/KY/14-18953 infected in human RD cells assessed as reduction in virus induced cytopathic effect by measuring ATP level incubated for 72 hrs by cell titer-glo luminescent cell viability assay; type: functional, organism-based; conditions: Enterovirus D, US/KY/14-18953, RD; how it was run: as §2
# enterovirus D68 [13] = assay: Antiviral activity against Enterovirus-D68 fermon infected in human RD cells assessed as reduction in virus induced cytopathic effect by measuring ATP level incubated for 72 hrs by cell titer-glo luminescent cell viability assay; type: functional, organism-based; conditions: Enterovirus D; how it was run: as §2
# enterovirus D68 [14] = assay: Antiviral activity against Enterovirus-D68 US/MO/14-18947 infected in human RD cells assessed as reduction in virus induced cytopathic effect by measuring ATP level incubated for 72 hrs by cell titer-glo luminescent cell viability assay; type: functional, organism-based; conditions: Enterovirus D, US/MO/14-18947, RD; how it was run: as §2
# RD = assay: Cytotoxicity against human RD cells assessed as inhibition of cell viability by measuring ATP level incubated for 72 hrs by cell titer-glo luminescent cell viability assay; type: functional
# How it was run: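 Uninfected RD cells seeded at 1.5 × 10^4/well and grown 24 h, then exposed to compound in 3-fold dilutions (0.01–200 μM), with DMSO as cell control. ATP read by CellTiter-Glo luminescence after 72 h; CC50 is the 50% cytotoxic concentration.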
# enterovirus D68 [15] = assay: Antiviral activity against Enterovirus-D68 infected in human HeLa cells assessed as reduction in virus induced cytopathic effect incubated for […] by plaque reduction assay; type: functional, organism-based; conditions: Enterovirus D
# [16] = Oral bioavailability in Sprague-Dawley rat at 5 mg/kg measured upto 24 hrs by LC-MS/MS analysis; type: ADME, organism-based; conditions: in vivo
# How it was run: (§4)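 Male SD rats (6–9 or 6–8 weeks old, n = 3 per route) received a single 1 mg/kg iv or 5 mg/kg po dose. The vehicle was 5% DMSO/5% Solutol HS-15/90% water or 5% DMSO/95% HP-β-CD in water. Jugular blood was drawn into heparin at 0.083 (iv only), 0.25, 0.5, 1, 2, 4, 6 and 24 h. Plasma was analysed by LC-MS/MS. Values are mean ± SD.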
# [17] = AUC (0 to infinity) in Sprague-Dawley rat at 1 mg/kg, iv measured upto 24 hrs by LC-MS/MS analysis; type: ADME, organism-based; parameters: dose 1 mg/kg, time < 24 hrs, route iv; conditions: in vivo; how it was run: as §4
# [18] = AUC (0 to infinity) in Sprague-Dawley rat at 5 mg/kg, po measured upto 24 hrs by LC-MS/MS analysis; type: ADME, organism-based; parameters: time < 24 hrs, dose 5 mg/kg, route po; conditions: in vivo; how it was run: as §4
# [19] = AUC(0 to t) in Sprague-Dawley rat at 1 mg/kg, iv measured upto 24 hrs by LC-MS/MS analysis; type: ADME, organism-based; parameters: dose 1 mg/kg, time < 24 hrs, route iv; conditions: in vivo; how it was run: as §4
# [20] = Half life in Sprague-Dawley rat at 1 mg/kg, iv measured upto 24 hrs by LC-MS/MS analysis; type: ADME, organism-based; conditions: in vivo; how it was run: as §4
# [21] = Half life in Sprague-Dawley rat at 5 mg/kg, po measured upto 24 hrs by LC-MS/MS analysis; type: ADME, organism-based; conditions: in vivo; how it was run: as §4
# [22] = Tmax in Sprague-Dawley rat at 5 mg/kg, po measured upto 24 hrs by LC-MS/MS analysis; type: ADME, organism-based; conditions: in vivo; how it was run: as §4
# [23] = AUC (0 to t) in Sprague-Dawley rat at 5 mg/kg, po measured upto 24 hrs by LC-MS/MS analysis; type: ADME, organism-based; parameters: dose 5 mg/kg, time < 24 hrs, route po; conditions: in vivo; how it was run: as §4
# [24] = C0 in Sprague-Dawley rat at 1 mg/kg, iv measured upto 24 hrs by LC-MS/MS analysis; type: ADME, organism-based; conditions: in vivo; how it was run: as §4
# [25] = Cmax in Sprague-Dawley rat at 5 mg/kg, po measured upto 24 hrs by LC-MS/MS analysis; type: ADME, organism-based; parameters: dose 5 mg/kg, time < 24 hrs, route po; conditions: in vivo; how it was run: as §4
# [26] = Enterovirus D, STL-2014-12, RD, 72 h
SMILES,EC50 (enterovirus D68 [7]; [26]),CC50 (RD),selectivity ratio [8],also measured
Nc1ccc(-c2ccc3ncc(-c4noc(C(F)(F)F)n4)cc3c2)cc1,,,,Activity (enterovirus D68 [1]): Active; Activity (enterovirus D68 [2]): Dde; Activity (enterovirus D68 [3]): Dde; Activity (enterovirus D68 [4]): Active; Activity (enterovirus D68 [5]): Active; Activity (enterovirus D68 [6]): Active
Cl.Nc1ccc(-c2ccc3ncc(-c4noc(C(F)(F)F)n4)cc3c2)cc1,,,,EC50 (enterovirus D68 [7]; rd): 100 nM; Ratio CC50/EC50 [8]: > 111; selectivity ratio [9]: > 123; selectivity ratio [10]: > 123; selectivity ratio [11]: > 123; EC50 (enterovirus D68 [12]): 90 nM; EC50 (enterovirus D68 [13]): 90 nM; EC50 (enterovirus D68 [14]): 90 nM
CCc1nc(-c2cnc3ccc(-c4ccc(N)cc4)cc3c2)no1 [listing 1 of 2 here],,,,Activity (enterovirus D68 [2]): Dde; Activity (enterovirus D68 [3]): Dde; Activity (enterovirus D68 [4]): Active
CC(C)c1ccc(-c2ccc3ncc(-c4noc(C(F)(F)F)n4)cc3c2)cc1,5080 nM,> 200000 nM,> 39,
FC(F)(F)c1nc(-c2cnc3ccc(-c4ccccc4)cc3c2)no1,750 nM,> 22200 nM,> 30,
CCc1nc(-c2cnc3ccc(-c4ccc(N)nc4)cc3c2)no1,120 nM,> 66700 nM,> 555,
CCOC(=O)c1cnc2ccc(-c3cccc(N)c3)cc2c1,6730 nM,> 7400 nM,> 1,
Cc1cc(CCCOc2c(C)cc(-c3noc(C(F)(F)F)n3)cc2C)on1 [PLECONARIL],400 nM,> 200000 nM,> 250,EC50 (enterovirus D68 [15]): 430 nM; selectivity ratio [9]: > 156; selectivity ratio [10]: > 417; Activity (enterovirus D68 [1]): Active; selectivity ratio [11]: > 333; EC50 (enterovirus D68 [12]): 240 nM; EC50 (enterovirus D68 [13]): 300 nM; EC50 (enterovirus D68 [14]): 640 nM
CCc1nc(-c2cnc3ccc(-c4ccc(N)cc4)cc3c2)no1.Cl,,,,F [16]: 6.8%; EC50 (enterovirus D68 [7]; rd): 80 nM; Ratio CC50/EC50 [8]: > 139; AUC [17]: 158 ng·h/mL; selectivity ratio [9]: > 159; selectivity ratio [10]: > 159; AUC [18]: 53.8 ng·h/mL; AUCt [19]: 157 ng·h/mL; t1/2 [20]: 18.5 min; t1/2 [21]: 63.6 min; selectivity ratio [11]: > 185; Tmax [22]: 25 min; EC50 (enterovirus D68 [12]): 70 nM; EC50 (enterovirus D68 [13]): 60 nM; EC50 (enterovirus D68 [14]): 70 nM; AUC [23]: 49.5 ng·h/mL; C0 [24]: 1370 ng/mL; Cmax [25]: 36.1 ng/mL
CCc1nc(-c2cnc3ccc(-c4cccc(N)c4)cc3c2)no1,170 nM,> 7400 nM,> 44,
CCCCc1ccc(-c2ccc3ncc(-c4noc(CC)n4)cc3c2)cc1,180 nM,> 7400 nM,> 41,
CCCCc1ccc(-c2ccc3ncc(-c4noc(C(F)(F)F)n4)cc3c2)cc1,190 nM,> 7400 nM,> 39,
CN(C)c1ccc(-c2ccc3ncc(-c4noc(C(F)(F)F)n4)cc3c2)cc1,1350 nM,> 22200 nM,> 16,
CCc1nc(-c2cnc3ccc(-c4ccc(N)cc4)cc3c2)no1 [listing 2 of 2 here],100 nM,> 2500 nM,,Ratio CC50/EC50 [8]: > 25
CCCc1ccc(-c2ccc3ncc(-c4noc(CC)n4)cc3c2)cc1,530 nM,> 7400 nM,> 14,
Fc1ccc(-c2ccc3ncc(-c4noc(C(F)(F)F)n4)cc3c2)cc1,1220 nM,> 7400 nM,> 6,
CCc1nc(-c2cnc3ccc(-c4ccc(Cl)cc4)cc3c2)no1,3020 nM,> 22200 nM,> 7,
CC(C)c1nc(-c2cnc3ccc(-c4ccc(N)cc4)cc3c2)no1,400 nM,> 800 nM,> 2,
CCc1ccc(-c2ccc3ncc(-c4noc(CC)n4)cc3c2)cc1,590 nM,> 22200 nM,> 38,
CCOC(=O)c1cnc2ccc(-c3ccc(N)cc3)cc2c1,470 nM,> 7400 nM,> 16,
CCOC(=O)c1ccc(OCCC2CCN(c3ccc(C)nn3)CC2)cc1 [PIRODAVIR],,,,EC50 (enterovirus D68 [15]): 1610 nM
CCCCc1ccc(-c2ccc3ncc(-c4noc(C)n4)cc3c2)cc1,590 nM,> 2500 nM,> 4,
